Source: ChEMBL document CHEMBL1124962, “Synthesis and structure-affinity of a series of 7 alpha-undecylestradiol derivatives: a potential vector for therapy and imaging of estrogen-receptor-positive cancers” (J Med Chem, 1990)

How the values were obtained:
[1] = target: T1, Estrogen receptor (Bos taurus) (UniProt Q9XSB5+P49884); experiment: Ratio of displacement of 17-beta-[3H]-estradiol from calf uterine estrogen receptor compared to 17-beta-estradiol after 12 hr incubation; format: protein assay
Outline: (§1)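 Calf uterine cytosol (105000g, 60 min, 4 °C spin of homogenate in 5 mM sodium phosphate pH 7.5, 10 mM monothioglycerol, 10% glycerol; 0.68 mg protein in final mix) incubated at 4 °C without DMF with 10⁻⁹ M 17β-[³H]estradiol and nine competitor concentrations (3 × 10⁻¹²–10⁻⁶ M), triplicates. Dextran-coated charcoal separation, supernatant counted. RBA = IC50 ratio of estradiol to competitor ×100, mean of ≥3 experiments.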

[2] = target: T1, Estrogen receptor (Bos taurus); experiment: Ratio of displacement of 17-beta-[3H]-estradiol from calf uterine estrogen receptor compared to 17-beta-estradiol after 20 hr incubation; format: protein assay; outline: as §1

SMILES | relative binding affinity (RBA) [1] | relative binding affinity (RBA) [2]
C=CCCCCCCCCC[C@@H]1Cc2cc(O)ccc2[C@H]2CC[C@]3(C)[C@@H](O)CC[C@H]3[C@H]12 | 0.09 | 0.09
C[C@]12CC[C@@H]3c4ccc(O)cc4CC[C@H]3[C@@H]1C[C@@H](I)[C@@H]2O | 22.1 | 27.1
C[C@]12CC[C@@H]3c4ccc(O)cc4C[C@@H](CCCCCCCCCCCOc4ccccc4)[C@H]3[C@@H]1CC[C@@H]2O | 0.1 | 0.1
C[C@]12CC[C@@H]3c4ccc(O)cc4C[C@@H](CCCCCCCCCCCOc4ccc(I)cc4)[C@H]3[C@@H]1CC[C@@H]2O | 0.1 | 0.09

Second part, the compound after the results:

relative binding affinity (RBA) [1] | relative binding affinity (RBA) [2] | SMILES
0.04 | 0.1 | C[C@]12CC[C@@H]3c4ccc(O)cc4C[C@@H](CCCCCCCCCCCI)[C@H]3[C@@H]1CC[C@@H]2O
1.3 | 1.5 | C[C@]12CC[C@@H]3c4ccc(O)cc4C[C@@H](CCCCCCCCCCCF)[C@H]3[C@@H]1CC[C@@H]2O
0.7 | 0.7 | C[C@]12CC[C@@H]3c4ccc(O)cc4C[C@@H](CCCCCCCCCCCCl)[C@H]3[C@@H]1CC[C@@H]2O
2.9 | 2 | C[C@]12CC[C@@H]3c4ccc(O)cc4C[C@@H](CCCCCCCCCCCO)[C@H]3[C@@H]1CC[C@@H]2O
0.05 | 0.2 | C[C@]12CC[C@@H]3c4ccc(O)cc4C[C@@H](CCCCCCCCCCCBr)[C@H]3[C@@H]1CC[C@@H]2O
